In brackets after ≈: the same amount, converted by molar mass. Activity calls are given as the source filed them. No cut-off for these calls is given here.
Tests used:
[1] = Solubility of the compound in methanol; type: physicochemical
[2] = Inhibition of Plasmodium falciparum M1 aminopeptidase; details: read-out: Ki(app)
[3] = target: T1, Aminopeptidase N (Homo sapiens, UniProt P15144); assay: Inhibition of soluble human APN ectodomain stably expressed in HEK293 GnTI(-) cells using H-Leu-NHMec as substrate preincubated for 10 mins followed by substrate addition and measured for 1 hr by spectrofluorimetric method; details: read-out: Ki(app)
T1 sequence (P15144 whole entry, the tested form may be a part): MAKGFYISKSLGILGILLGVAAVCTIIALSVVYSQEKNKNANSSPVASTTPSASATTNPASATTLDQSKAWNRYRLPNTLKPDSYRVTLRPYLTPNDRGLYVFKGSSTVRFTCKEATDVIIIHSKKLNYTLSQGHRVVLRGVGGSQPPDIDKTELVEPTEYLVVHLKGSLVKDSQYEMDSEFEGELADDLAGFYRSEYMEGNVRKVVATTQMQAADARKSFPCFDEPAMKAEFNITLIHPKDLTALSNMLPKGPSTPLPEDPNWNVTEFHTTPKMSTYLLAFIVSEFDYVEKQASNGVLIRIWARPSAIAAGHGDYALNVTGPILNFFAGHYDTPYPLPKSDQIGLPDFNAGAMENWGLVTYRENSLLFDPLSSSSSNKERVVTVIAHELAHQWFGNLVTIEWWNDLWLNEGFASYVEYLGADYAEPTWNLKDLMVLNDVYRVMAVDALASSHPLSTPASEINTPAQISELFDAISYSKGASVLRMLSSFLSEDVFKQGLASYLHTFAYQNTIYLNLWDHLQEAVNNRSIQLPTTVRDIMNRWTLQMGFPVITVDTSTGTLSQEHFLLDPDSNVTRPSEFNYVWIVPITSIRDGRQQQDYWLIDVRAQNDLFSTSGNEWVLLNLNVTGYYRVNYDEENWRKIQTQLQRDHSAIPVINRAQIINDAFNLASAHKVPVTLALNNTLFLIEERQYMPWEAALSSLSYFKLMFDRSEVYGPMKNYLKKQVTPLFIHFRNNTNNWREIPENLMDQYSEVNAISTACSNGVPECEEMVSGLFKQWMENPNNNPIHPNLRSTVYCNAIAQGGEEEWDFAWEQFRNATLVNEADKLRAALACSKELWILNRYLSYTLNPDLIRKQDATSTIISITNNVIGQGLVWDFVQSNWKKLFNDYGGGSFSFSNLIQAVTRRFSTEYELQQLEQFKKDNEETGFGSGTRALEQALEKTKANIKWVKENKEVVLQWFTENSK

[4] = target: 72 kDa type IV collagenase (Homo sapiens, UniProt P08253); assay: Inhibition of MMP2 (unknown origin) using QF-24 as substrate preincubated for 1 hr followed by substrate addition and measured at 1 min interval for 1 hr by fluorescence assay
Chain of 72 kDa type IV collagenase (P08253 whole entry): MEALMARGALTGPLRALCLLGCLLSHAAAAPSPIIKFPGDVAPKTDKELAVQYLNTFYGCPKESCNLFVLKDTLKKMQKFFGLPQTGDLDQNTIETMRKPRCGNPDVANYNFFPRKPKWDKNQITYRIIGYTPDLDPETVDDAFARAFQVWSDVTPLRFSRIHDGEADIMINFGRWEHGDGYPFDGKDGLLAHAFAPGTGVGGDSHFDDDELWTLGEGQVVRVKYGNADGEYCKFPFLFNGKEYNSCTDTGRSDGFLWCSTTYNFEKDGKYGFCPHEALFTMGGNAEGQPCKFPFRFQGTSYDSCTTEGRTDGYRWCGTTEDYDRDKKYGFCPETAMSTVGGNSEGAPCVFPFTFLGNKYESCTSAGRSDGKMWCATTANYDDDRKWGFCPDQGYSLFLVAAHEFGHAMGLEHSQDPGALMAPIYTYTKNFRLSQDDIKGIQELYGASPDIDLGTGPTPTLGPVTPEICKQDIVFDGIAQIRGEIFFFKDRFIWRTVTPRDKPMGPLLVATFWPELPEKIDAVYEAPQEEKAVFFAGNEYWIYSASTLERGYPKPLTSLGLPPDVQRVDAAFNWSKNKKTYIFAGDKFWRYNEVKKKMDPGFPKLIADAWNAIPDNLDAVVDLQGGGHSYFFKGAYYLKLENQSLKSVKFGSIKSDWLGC

[5] = target: Matrix metalloproteinase-9 (Homo sapiens, UniProt P14780); assay: Inhibition of MMP9 (unknown origin) using QF-24 as substrate preincubated for 1 hr followed by substrate addition and measured at 1 min interval for 1 hr by fluorescence assay
Chain of Matrix metalloproteinase-9 (P14780 whole entry): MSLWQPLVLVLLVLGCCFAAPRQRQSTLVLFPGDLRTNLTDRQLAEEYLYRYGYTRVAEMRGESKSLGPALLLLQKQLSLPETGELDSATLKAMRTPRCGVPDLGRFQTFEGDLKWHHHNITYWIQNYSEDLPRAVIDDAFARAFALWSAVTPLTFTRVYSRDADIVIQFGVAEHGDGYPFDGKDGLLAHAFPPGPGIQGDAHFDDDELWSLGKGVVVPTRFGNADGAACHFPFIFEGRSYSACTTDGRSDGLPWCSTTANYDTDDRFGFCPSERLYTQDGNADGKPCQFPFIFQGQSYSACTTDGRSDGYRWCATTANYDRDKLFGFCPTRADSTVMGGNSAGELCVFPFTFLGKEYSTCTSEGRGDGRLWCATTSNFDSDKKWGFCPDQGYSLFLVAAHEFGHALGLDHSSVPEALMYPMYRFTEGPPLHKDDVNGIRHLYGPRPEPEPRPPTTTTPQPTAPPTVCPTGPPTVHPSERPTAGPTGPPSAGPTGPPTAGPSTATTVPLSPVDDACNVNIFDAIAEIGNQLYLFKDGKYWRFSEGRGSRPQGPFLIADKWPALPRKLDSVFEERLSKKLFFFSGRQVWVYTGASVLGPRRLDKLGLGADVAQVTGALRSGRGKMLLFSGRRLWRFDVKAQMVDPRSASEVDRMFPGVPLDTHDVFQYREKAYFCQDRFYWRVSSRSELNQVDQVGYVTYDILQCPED

[6] = target: Neutrophil collagenase (Homo sapiens) (UniProt P22894); assay: Inhibition of MMP8 (unknown origin) using QF-24 as substrate preincubated for 1 hr followed by substrate addition and measured at 1 min interval for 1 hr by fluorescence assay
Chain of Neutrophil collagenase (Homo sapiens) (P22894 101-467 limits assumed): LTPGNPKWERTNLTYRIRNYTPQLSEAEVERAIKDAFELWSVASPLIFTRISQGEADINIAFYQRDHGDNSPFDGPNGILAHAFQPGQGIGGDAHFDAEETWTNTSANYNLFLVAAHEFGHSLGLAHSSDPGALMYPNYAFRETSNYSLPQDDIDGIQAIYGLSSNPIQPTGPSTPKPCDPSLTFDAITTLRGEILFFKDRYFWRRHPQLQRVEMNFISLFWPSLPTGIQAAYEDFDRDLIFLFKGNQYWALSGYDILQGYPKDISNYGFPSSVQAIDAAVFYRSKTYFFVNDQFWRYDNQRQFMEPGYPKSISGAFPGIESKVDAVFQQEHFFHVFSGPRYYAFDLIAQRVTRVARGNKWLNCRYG

[7] = target: T2, Matrilysin (Homo sapiens) (UniProt P09237); assay: Inhibition of MMP7 (unknown origin) using QF-24 as substrate preincubated for 1 hr followed by substrate addition and measured at 1 min interval for 1 hr by fluorescence assay
T2 sequence (whole entry): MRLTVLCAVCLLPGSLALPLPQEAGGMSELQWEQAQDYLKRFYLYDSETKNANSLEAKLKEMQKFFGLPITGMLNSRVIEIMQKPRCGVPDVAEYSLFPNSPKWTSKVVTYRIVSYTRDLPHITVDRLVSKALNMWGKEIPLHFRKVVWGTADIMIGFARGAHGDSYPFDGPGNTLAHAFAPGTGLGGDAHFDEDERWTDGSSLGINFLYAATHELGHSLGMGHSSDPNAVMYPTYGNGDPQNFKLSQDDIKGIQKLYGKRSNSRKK

[8] = Cytotoxicity against human AD293 cells measured after 72 hrs by celltitre-blue assay; type: cell-based
[9] = Kinetic solubility of the compound in 0.01 M HCl at pH 2 after 30 mins by nephelometry; type: physicochemical; details: read-out: Kinetic_solubility
How it was run: (§1)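 Kinetic solubility read by nephelometry under pH 2 (stomach-like) and pH 6.5 (upper fasted small intestine-like) conditions.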

[10] = Kinetic solubility of the compound in phosphate buffer at pH 6.5 after 30 mins by nephelometry; type: physicochemical; details: read-out: Kinetic_solubility; how it was run: as §1
[11] = Partition coefficient, log D of compound at pH 7.4 by HPLC analysis; type: physicochemical; details: octanol/water
How it was run: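 LogD at pH 7.4 estimated by a chromatographic method.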

[12] = Half life in mouse liver microsomes at 1 uM in presence of NADPH; type: ADME, Microsome
[13] = Half life in human liver microsomes at 1 uM in presence of NADPH; type: ADME, Microsome
[14] = Intrinsic clearance in mouse liver microsomes assessed per mg protein at 1 uM in presence of NADPH; type: ADME, Microsome; details: read-out: CLH
[15] = Intrinsic clearance in human liver microsomes assessed per mg protein at 1 uM in presence of NADPH; type: ADME, Microsome; details: read-out: CLH
[16] = Half life in Swiss mouse plasma at 1000 ng/ml by LC-MS analysis; type: ADME, cell-free
[17] = Half life in human plasma at 1000 ng/ml by LC-MS analysis; type: ADME, cell-free
[18] = target: T1, Aminopeptidase N; assay: Potency index, ratio of bestatin Ki(app) to test compound Ki(app) for soluble human APN ectodomain stably expressed in HEK293 GnTI(-) cells; type: cell-based
[19] = target: T1, Aminopeptidase N; assay: Potency index, ratio of tosedostat Ki(app) to test compound Ki(app) for soluble human APN ectodomain stably expressed in HEK293 GnTI(-) cells; type: cell-based

O=C(NC(C(=O)NO)c1ccc(-c2cc(F)c(F)c(F)c2)cc1)c1ccc(O)c(O)c1 (stereo not drawn)
solubility [1]: Insoluble

CC(C)C[C@H](NC(=O)[C@@H](O)[C@H](N)Cc1ccccc1)C(=O)O [UBENIMEX]
Ki [2]: 1.53 µM

NS(=O)(=O)Nc1ccc(C(=O)NC(C(=O)NO)c2ccc(-c3cc(F)c(F)c(F)c3)cc2)cc1 (stereo not drawn)
Ki [3]: 0.0082 µM
IC50 [4]: 2.1 µM
IC50 [5]: > 100 µM
inhibition [6]: inactive
inhibition [7]: inactive
CC50 at 72 h [8]: 149 µM
solubility kinetic at 0.5 h [9]: 6.3 to 12.5 µg/mL (≈ 12.7 to 25.3 µM)
solubility kinetic at 0.5 h [10]: 12.5 to 25 µg/mL (≈ 25.3 to 50.6 µM)
logD [11]: 2.6
half-life at 1 µM [12]: > 4.17 h
half-life at 1 µM [13]: > 4.17 h
microsomal CLint at 1 µM [14]: < 7 µL/min/mg
microsomal CLint at 1 µM [15]: < 7 µL/min/mg
half-life at 1000 ng/ml [16]: > 17 h
half-life at 1000 ng/ml [17]: > 17 h

O=C(Cc1ccc(O)cc1)NC(C(=O)NO)c1ccc(-c2cc(F)c(F)c(F)c2)cc1 (stereo not drawn)
solubility [1]: Insoluble

CC(C)C[C@@H](C(=O)N[C@H](C(=O)OC1CCCC1)c1ccccc1)[C@H](O)C(=O)NO [TOSEDOSTAT]
Ki [3]: 1.18 µM
Ki [2]: 6.15 µM
IC50 [4]: 0.19 µM
IC50 [5]: 1.5 µM
inhibition [6]: Active
inhibition [7]: Active

O=C(NO)C(NCc1ccc(F)c(O)c1)c1ccc(-c2cc(F)c(F)c(F)c2)cc1 (stereo not drawn)
Ki [3]: > 1000 µM

CNC(=O)[C@@H](NC(=O)[C@H](CC(C)C)[C@H](O)C(=O)NO)C(C)(C)C
inhibition [6]: Active
inhibition [7]: Active

O=C(Cc1ccc(F)c(O)c1)NC(C(=O)NO)c1ccc(-c2cc(F)c(F)c(F)c2)cc1 (stereo not drawn)
solubility [1]: Insoluble

COC(=O)C(NC(=O)CC(=O)O)c1ccc(-c2cc(F)c(F)c(F)c2)cc1 (stereo not drawn)
solubility [1]: Insoluble

O=C(Cc1ccc(O)c(O)c1)NC(C(=O)NO)c1ccc(-c2cc(F)c(F)c(F)c2)cc1 (stereo not drawn)
solubility [1]: Insoluble

CS(=O)(=O)Nc1ccc(C(=O)NC(C(=O)NO)c2ccc(-c3cc(F)c(F)c(F)c3)cc2)cc1 (stereo not drawn)
Ki [3]: 0.0045 µM
Ratio Ki(app) [18]: 527
IC50 [4]: 1.3 µM
IC50 [5]: > 100 µM
inhibition [6]: inactive
inhibition [7]: inactive
CC50 at 72 h [8]: 41 µM
solubility kinetic at 0.5 h [9]: 12.5 to 25 µg/mL (≈ 25.3 to 50.7 µM)
solubility kinetic at 0.5 h [10]: 12.5 to 25 µg/mL (≈ 25.3 to 50.7 µM)
logD [11]: 2.8
half-life at 1 µM [12]: > 4.17 h
half-life at 1 µM [13]: > 4.17 h
microsomal CLint at 1 µM [14]: < 7 µL/min/mg
microsomal CLint at 1 µM [15]: < 7 µL/min/mg
half-life at 1000 ng/ml [16]: > 17 h
half-life at 1000 ng/ml [17]: > 17 h

O=C(Cc1ccc(O)c(F)c1)NC(C(=O)NO)c1ccc(-c2cc(F)c(F)c(F)c2)cc1 (stereo not drawn)
solubility [1]: Insoluble

CC(C)(C)C(=O)NC(C(=O)NO)c1ccc(-c2cc(F)c(F)c(F)c2)cc1 (stereo not drawn)
Ki [3]: 0.118 µM
Ki [2]: 0.331 µM
Ratio Ki(app) [18]: 10 to 20
Ratio Ki(app) [19]: 10 to 20
inhibition [6]: inactive
inhibition [7]: inactive
